8 compounds from ChEMBL document CHEMBL1142416, “Pharmacological exploitation of the peroxisome proliferator-activated receptor gamma agonist ciglitazone to develop a novel class of androgen receptor-ablative agents” (J Med Chem, 2008) can be followed below.

SMILES strings stand for the structures. pIC50: −log10 of the molar value. The source made the active and inactive calls. The rule behind the calls is not given here.

Test [1] relates to LNCaP. The experiment in a line: Inhibition of androgen receptor protein expression in human LNCaP cells after 72 hrs by Western blotting. The class given is functional, cell-based. The procedure, abridged:
(§1)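 LNCaP cells (1×10⁶/T25 flask) were exposed in 10% FBS-supplemented medium; dose series ran 72 h. Protein extracts were resolved on 10% SDS-PAGE and transferred to nitrocellulose, then blocked in 5% milk/TBST. Blots were probed overnight at 4°C with mouse anti-AR or anti-β-actin (1:1000), then HRP goat anti-mouse (1:2500, 1 h), and detected by enhanced chemiluminescence.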
On the technique in general: Immunoblotting shows a protein as a band on a membrane.

The test system of test [2] is LNCaP. The experiment in a line: Suppression of androgen receptor protein expression in human LNCaP cells at 30 uM by Western blotting. The format is functional, cell-based. The procedure, abridged: as §1
The test system of test [3] is LNCaP. Put plainly: Cell cycle arrest in human LNCaP cells assessed as accumulation at subG1 phase at 2.5 uM after 72 hrs. The format is functional. The method in brief: (§2)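 LNCaP cells were plated at 2.5 × 10⁶ cells/well and treated at the stated concentrations for 72 h. They were washed in PBS, trypsinized and fixed in ice-cold 80% ethanol overnight at 4°C. Staining used propidium iodide (50 μg/ml) with RNase A (100 units/ml) in PBS. Phase distribution was measured by flow cytometry; values are the mean of two independent determinations.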

Test [4] concerns LNCaP. The experiment in a line: Cell cycle arrest in human LNCaP cells assessed as accumulation at G1 phase at 2.5 uM after 72 hrs. The format is functional. The procedure, abridged: as §2
In test [5] the test system is LNCaP. Put plainly: Cell cycle arrest in human LNCaP cells assessed as accumulation at S phase at 2.5 uM after 72 hrs. The class given is functional. The method in brief:
as §2

In test [6] the test system is LNCaP. Put plainly: Cell cycle arrest in human LNCaP cells assessed as accumulation at G2/M phase at 2.5 uM after 72 hrs. The format is functional. The method in brief: as §2
Test [7] deals with LNCaP. Put plainly: Cell cycle arrest in human LNCaP cells assessed as accumulation at subG1 phase at 5 uM after 72 hrs. The class given is functional. The method in brief: as §2
In test [8] the test system is LNCaP. Put plainly: Cell cycle arrest in human LNCaP cells assessed as accumulation at G1 phase at 5 uM after 72 hrs. The class given is functional. The procedure, abridged: as §2
The subject of test [9] is LNCaP. Put plainly: Cell cycle arrest in human LNCaP cells assessed as accumulation at S phase at 5 uM after 72 hrs. The class given is functional. The method in brief: as §2
In test [10] the test system is LNCaP. The experiment in a line: Cell cycle arrest in human LNCaP cells assessed as accumulation at G2/M phase at 5 uM after 72 hrs. The format is functional. The method in brief:
as §2

The subject of test [11] is LNCaP. Put plainly: Cell cycle arrest in human LNCaP cells assessed as accumulation at subG1 phase at 7.5 uM after 72 hrs. The class given is functional. The procedure, abridged: as §2
In test [12] the test system is LNCaP. Put plainly: Cell cycle arrest in human LNCaP cells assessed as accumulation at G1 phase at 7.5 uM after 72 hrs. The class given is functional. The procedure, abridged:
as §2

Test [13] concerns LNCaP. The experiment in a line: Cell cycle arrest in human LNCaP cells assessed as accumulation at S phase at 7.5 uM after 72 hrs. The format is functional. The procedure, abridged:
as §2

Test [14] deals with LNCaP. The experiment in a line: Cell cycle arrest in human LNCaP cells assessed as accumulation at G2/M phase at 7.5 uM after 72 hrs. The class given is functional. The procedure, abridged: as §2
The subject of test [15] is LNCaP. The experiment in a line: Cell cycle arrest in human LNCaP cells assessed as accumulation at subG1 phase at 10 uM after 72 hrs. The format is functional. The procedure, abridged: as §2
The test system of test [16] is LNCaP. Put plainly: Cell cycle arrest in human LNCaP cells assessed as accumulation at G1 phase at 10 uM after 72 hrs. The class given is functional. The procedure, abridged: as §2
In test [17] the test system is LNCaP. Put plainly: Cell cycle arrest in human LNCaP cells assessed as accumulation at S phase at 10 uM after 72 hrs. The format is functional. The method in brief:
as §2

The test system of test [18] is LNCaP. The experiment in a line: Cell cycle arrest in human LNCaP cells assessed as accumulation at G2/M phase at 10 uM after 72 hrs. The class given is functional. The procedure, abridged: as §2
For test [19], the system named is LNCaP. Put plainly: Inhibition of androgen receptor mRNA expression in human LNCap cells after 72 hrs. The class given is functional, cell-based. The following applies: in the assay text read “protein expression” for “mRNA expression”.
Test [20] deals with LNCaP. The experiment in a line: Decrease in androgen receptor protein expression in human LNCaP cells at 5 uM after 48 hrs by immunocytochemical method. The class given is functional, cell-based. The procedure, abridged: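 LNCaP cells were seeded on coverslips (2.5 × 10⁵/well) for 24 h, then exposed to 5 μM for 48 h. They were fixed and permeabilized with 0.1% Triton X-100 in PBS for 1 h. Mouse anti-AR (1:100) was applied for 12 h at room temperature, then Alexa Fluor 488 goat anti-mouse IgG (1:100) for 2 h. Nuclei were counterstained with DAPI and slides imaged by microscopy.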

Test [21] has as its system LNCaP. Put plainly: Antitumor activity against androgen responsive human LNCaP cells by MTT assay at 48 hrs. The class given is functional, cell-based. The method in brief:
(§3)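 LNCaP or PC-3 cells were seeded at 6000/well in 10% FBS RPMI 1640 for 24 h. They were then treated at various concentrations in 5% FBS RPMI 1640 for 48 or 72 h, with DMSO-matched controls. MTT (0.5 mg/ml) was added for 2 h at 37°C and the dye solubilized in DMSO. A570 was read in six replicates, and IC50 was taken from dose-response.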
On the technique in general: Formazan colour is commonly taken as a measure of viable cells.

The subject of test [22] is LNCaP. The experiment in a line: Antitumor activity against androgen responsive human LNCaP cells by MTT assay at 72 hrs. The format is functional, cell-based. The procedure, abridged:
as §3

Test [23] deals with PC-3. Put plainly: Antitumor activity against androgen non-responsive human PC3 cells by MTT assay at 48 hrs. The format is functional, cell-based. The following applies: PC-3, 48 h. The method in brief: as §3
The test system of test [24] is PC-3. The experiment in a line: Antitumor activity against androgen non-responsive human PC3 cells by MTT assay at 72 hrs. The class given is functional, cell-based. Particulars: PC-3, 72 h. The procedure, abridged:
as §3

For test [25], the system named is LNCaP. The experiment in a line: Induction of apoptosis in human LNCaP cells assessed as PARP cleavage after 72 hrs. The format is functional, cell-based. The method in brief:
(§4)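 LNCaP cells were treated over a dose range for 72 h. Lysates were prepared with protease/phosphatase inhibitors and run on 10% SDS-PAGE, then transferred to nitrocellulose. PARP cleavage and caspase-3 and caspase-7 processing were detected by immunoblot with chemiluminescence.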

For test [26], the system named is LNCaP. The experiment in a line: Induction of apoptosis in human LNCaP cells assessed as caspase 3 activation after 72 hrs. The class given is functional, cell-based. The method in brief:
as §4

In test [27] the test system is LNCaP. The experiment in a line: Induction of apoptosis in human LNCaP cells assessed as caspase 7 activation after 72 hrs. The format is functional, cell-based. The procedure, abridged: as §4
Test [28] relates to LNCaP. Put plainly: Cell cycle arrest in human LNCaP cells assessed as accumulation at subG1 phase at 1 uM after 72 hrs. The class given is functional. The procedure, abridged:
as §2

The subject of test [29] is LNCaP. The experiment in a line: Cell cycle arrest in human LNCaP cells assessed as accumulation at G1 phase at 1 uM after 72 hrs. The format is functional. The procedure, abridged: as §2
Test [30] relates to LNCaP. Put plainly: Cell cycle arrest in human LNCaP cells assessed as accumulation at S phase at 1 uM after 72 hrs. The class given is functional. The procedure, abridged: as §2
The subject of test [31] is LNCaP. The experiment in a line: Cell cycle arrest in human LNCaP cells assessed as accumulation at G2/M phase at 1 uM after 72 hrs. The format is functional. The procedure, abridged:
as §2

Test [32] deals with LNCaP. Put plainly: Suppression of androgen receptor protein expression in human LNCaP cells at 60 uM by Western blotting. The format is functional, cell-based. The method in brief:
as §1

The test system of test [33] is LNCaP. Put plainly: Suppression of androgen receptor mRNA expression in human LNCaP cells at 60 uM by RT-PCR. The class given is functional, cell-based. The procedure, abridged:
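LNCaP cells (1×10⁶/T25 flask) were treated in 10% FBS-supplemented medium for various times. Total RNA was isolated and 6 μg reverse-transcribed. AR and β-actin (reference) were amplified by PCR with gene-specific primers, and products were resolved on 1.5% agarose gels.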

With `CC1(CN2C(=O)SC(Cc3ccc(O)c(C(F)(F)F)c3)C2=O)CCCCC1` (configuration not stated), the Activity entry in the test with LNCaP [1] is “Dose-dependent effect”.

In the case of `CC1(COc2ccc(/C=C3\SC(O)=NC3=O)cc2)CCCCC1`, the outcome in the test on LNCaP [2] was Active.

In general, pIC50 refers to −log10 of the IC50, conventionally taken in molar units. As for `CC1(CN2C(=O)S/C(=C\c3ccc(O)c(C(F)(F)F)c3)C2=O)CCCCC1`, the Activity worked out at 2% in the test with LNCaP [3]; 65% with LNCaP [4]; 19% with LNCaP [5]; 14% in the test with LNCaP [6]; 10% with LNCaP [7]; 69% in the test with LNCaP [8]. The Activity with LNCaP [9] turned out to be 18%; in the test on LNCaP [10], 3%; in the test on LNCaP [11], 20%; with LNCaP [12] it was 63%; in the test on LNCaP [13], 15%; in the test on LNCaP [14] it was 2%. Also, the Activity in the test on LNCaP [15] is 28%; in the test on LNCaP [16], 51%; with LNCaP [17] it was 21%; in the test with LNCaP [18] it was 0%; with LNCaP [25] it was “Dose-dependent effect”; in the test with LNCaP [26], “Dose-dependent effect”. The Activity entry in the test with LNCaP [27] was “Dose-dependent effect”; in the test on LNCaP [28], 1%; with LNCaP [29] it was 66%; in the test with LNCaP [30], 19%; with LNCaP [31], 14%. The result with LNCaP [19] and in the test on LNCaP [20] was Active. The pIC50 was 5.70 in the test on LNCaP [1]; 5.10 in the test on LNCaP [21]; 5.52 in the test on LNCaP [22]; 4.82 in the test on PC-3 [23]; 4.92 in the test with PC-3 [24].

Turning to `CCOc1cc(/C=C2\SC(=O)NC2=O)ccc1OCC1(C)CCCCC1`, the Activity result in the test on LNCaP [1] is “Dose-dependent effect”.

Regarding `CC1(COc2cccc(/C=C3\SC(=O)NC3=O)c2)CCCCC1`, the Activity result in the test on LNCaP [1] is “Dose-dependent effect”.

For `CC1(CN2C(=O)S/C(=C\c3ccc(O)cc3)C2=O)CCCCC1`, the Activity result in the test with LNCaP [1] is “Dose-dependent effect”.

As to `CC1(COc2ccc(CC3SC(=O)NC3=O)cc2)CCCCC1` (configuration not stated), the result with LNCaP [32] and with LNCaP [33] was Active.

Take `CC1(CN2C(=O)S/C(=C\c3cc(Br)c(O)c(Br)c3)C2=O)CCCCC1`: the result with LNCaP [19] was Active. In the test with LNCaP [1], this compound had a pIC50 of 5.40. Moreover, the Activity entry with LNCaP [25], with LNCaP [26] and with LNCaP [27] was “Dose-dependent effect” in each case.
